{"source": "paper PMC3115796", "about": "(The Journal of Cell Biology, 2011)", "key": {"[1]": {"system": "SLAIN2 C terminus / full-length CLIP-170", "assay": "GST-SLAIN2 pull-down of CLIPs and full-length CLIP-170", "format": "binding"}, "[2]": {"biological_target": "T1, CLIPCG1 (first CAP-Gly domain of CLIP-170) (Homo sapiens, UniProt P30622)", "T1 sequence (P30622 56-128)": "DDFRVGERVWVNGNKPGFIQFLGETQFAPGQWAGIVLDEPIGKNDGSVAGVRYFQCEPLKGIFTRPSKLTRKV", "assay": "ITC of SLAIN2c with first CAP-Gly domain of CLIP-170", "format": "binding"}, "[3]": {"biological_target": "T2, CLIPCG2 (second CAP-Gly domain of CLIP-170) (Homo sapiens, UniProt P30622)", "T2 sequence (P30622 210-282)": "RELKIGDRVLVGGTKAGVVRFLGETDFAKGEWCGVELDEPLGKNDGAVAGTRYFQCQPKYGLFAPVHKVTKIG", "assay": "ITC of SLAIN2c with second CAP-Gly domain of CLIP-170", "format": "binding"}, "[4]": {"biological_target": "T3, CLIPCG12 (both CAP-Gly domains of CLIP-170) (Homo sapiens, UniProt P30622)", "T3 sequence (P30622 48-300)": "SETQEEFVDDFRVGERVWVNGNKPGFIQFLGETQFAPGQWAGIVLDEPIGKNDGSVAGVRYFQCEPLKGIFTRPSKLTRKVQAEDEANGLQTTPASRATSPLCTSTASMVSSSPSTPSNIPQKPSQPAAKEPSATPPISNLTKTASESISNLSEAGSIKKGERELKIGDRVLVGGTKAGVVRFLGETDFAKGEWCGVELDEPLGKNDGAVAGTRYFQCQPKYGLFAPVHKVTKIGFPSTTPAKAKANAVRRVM", "assay": "ITC of SLAIN2c with double CAP-Gly construct of CLIP-170", "format": "binding"}, "[5]": {"system": "p150CG (CAP-Gly domain of dynactin large subunit p150^Glued)", "assay": "ITC of SLAIN2c with CAP-Gly domain of p150Glued", "format": "binding, human", "settings": "ITC in PBS, 25°C"}, "SLAIN2 in 3T3 cells": {"system": "SLAIN2 in 3T3 cells", "assay": "siRNA knockdown in mouse 3T3 cells", "format": "cell-based", "settings": "siRNA 5 nM, 72 h", "how_it_was_run": "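Mouse Swiss 3T3 cells were cultured in 45% DME, 45% Ham's F10 and 10% FCS. Cells were blocked in interphase with 2 mM thymidine, added 1 d after transfection, for 2 d.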"}}, "note": "“Also recorded” adds a separate entry of the source. Ends that are not written are not given here.", "data": [{"substance": "GFP–CLIP-115: full-length rat CLIP-115 [reference compound]", "values": [{"measurement": "association with SLAIN2 C terminus", "setting": "[1]", "value": "associated with the SLAIN2 C terminus"}]}, {"substance": "GSMKDDSWKDGCY-OH [SLAIN2c]", "values": [{"measurement": "Kd (in words)", "setting": "[2]; ITC", "value": "micromolar range"}, {"measurement": "Kd (in words)", "setting": "[3]; ITC", "value": "micromolar range"}, {"measurement": "Kd (in words)", "setting": "[4]", "value": "comparable"}, {"measurement": "binding by ITC (in words)", "setting": "[5]", "value": "only very weak binding; also recorded: more weakly than the two CAP-Gly domains of CLIP-170"}]}, {"substance": "SLAIN2 siRNA#2: siRNA target sequence 5′-CUCUAUAGAUAGUGAGUUA-3′ (chemistry not given here)", "values": [{"measurement": "depletion of SLAIN2", "setting": "SLAIN2 in 3T3 cells", "value": "efficiently deplete SLAIN2"}]}, {"substance": "SLAIN2c-W576A (GSMKDDSAKDGCY)", "values": [{"measurement": "binding by ITC (in words)", "setting": "[2]; ITC in PBS, 25°C", "value": "abrogates binding"}, {"measurement": "binding by ITC (in words)", "setting": "[3]; ITC in PBS, 25°C", "value": "abrogates binding"}]}]}
